Among the data in ChEMBL document CHEMBL4251675, “Saroclides A and B, Cyclic Depsipeptides from the Mangrove-Derived Fungus Sarocladium kiliense HDN11-112” (J Nat Prod, 2018) are Activity values, retold here.

Activity calls are given as the source filed them. The calls are words filed in the database; no cut-off is given here.

One data set concerns Escherichia coli. In words: Antibacterial activity against Escherichia coli after 20 hrs by double dilution method. The data set is classed as functional, organism-based. The gist of the method:
(§1)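 Broth doubling-dilution assay against E. coli, S. aureus, C. albicans and B. subtilis, with chloramphenicol as positive control.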

Another data set deals with HEK293. In words: Cytotoxicity against human HEK293 cells. Format: functional, cell-based. The essentials:
(§2)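 HeLa, BEL-7402, HEK-293, HCT-116 and A549 lines tested by MTT or SRB method, with doxorubicin as positive control.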

The next data set deals with Bel-7402. Description: Cytotoxicity against human Bel7402 cells. The data set is classed as functional, cell-based. The gist of the method:
as §2

A further data set deals with Staphylococcus aureus. Description: Antibacterial activity against Staphylococcus aureus after 20 hrs by double dilution method. Format: functional, organism-based. The gist of the method: as §1
The next data set relates to HCT-116. In words: Cytotoxicity against human HCT116 cells. The data set is classed as functional, cell-based. The essentials: as §2
Another data set deals with A549. In words: Cytotoxicity against human A549 cells. The data set is classed as functional, cell-based. The essentials:
as §2

For another data set, the system named is Bacillus subtilis. Description: Antibacterial activity against Bacillus subtilis after 20 hrs by double dilution method. The data set is classed as functional, organism-based. The gist of the method: as §1
The next data set deals with HeLa. In words: Cytotoxicity against human HeLa cells. The data set is classed as functional, cell-based. The essentials: as §2
A further data set relates to Candida albicans. Description: Antifungal activity against Candida albicans by double dilution method. Format: functional, organism-based. The gist of the method: as §1
For data set [1], the system named is HepG2. In words: Lipid lowering activity in human HepG2 cells assessed as reduction in oleic acid-induced triglyceride level at 2.5 to 10 uM after 24 hrs by oil red O staining based spectrophotometric method. The data set is classed as functional, cell-based.
The subject of data set [2] is HepG2. In words: Cytotoxicity against human HepG2 cells assessed as reduction in cell viability at 20 uM after 20 hrs by MTT assay. The data set is classed as cell-based. As to conditions: hepg2, 20 h. The essentials: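 HepG2 grown in high-glucose DMEM with 10% FBS at 37 °C, 5% CO2. Once confluent, incubated 20 h with compound. Medium then replaced with fresh medium containing 10% sterile-filtered MTT for 4 h. Formazan dissolved in isopropanol, absorbance read at 570 nm with 630 nm reference. Viability expressed as % of blank wells. Means ± SEM of at least three experiments.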
(In general: Formazan colour is commonly taken as a measure of viable cells.)

Data set [3] has as its system HepG2. Description: Lipid lowering activity in human HepG2 cells assessed as reduction in oleic acid-induced lipid accumulation at 2.5 to 10 uM after 24 hrs by oil red O staining based spectrophotometric method. The data set is classed as functional, cell-based. The gist of the method: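 HepG2 in high-glucose DMEM/10% FBS at 37 °C, 5% CO2, grown to 90% confluence. Treated 24 h with compound (2.5, 5.0, 10.0 μM) or simvastatin 10 μM in high-glucose DMEM plus 100 μM oleic acid. Blank was serum-free DMEM alone, negative control OA alone. Neutral lipid by oil-red O staining, read spectrophotometrically at 358 nm. Means ± SEM, ≥3 experiments.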

Data set [4] has as its system HepG2. Description: Lipid lowering activity in human HepG2 cells assessed as reduction in oleic acid-induced intracellular cholesterol level at 2.5 to 10 uM after 24 hrs […]. The data set is classed as functional, cell-based. The essentials:
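HepG2 at 90% confluence treated 24 h with compound (2.5, 5.0, 10.0 μM) or simvastatin 10 μM in high-glucose DMEM containing 100 μM oleic acid. Blank was serum-free DMEM, OA-only as negative control. Intracellular total cholesterol and triglyceride measured with commercial kits per manufacturer. Means ± SEM of at least three experiments.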

In the case of `CCC[C@@H]1C/C=C(\C)C(=O)CC(=O)N[C@H](Cc2ccccc2)C(=O)N2CCC[C@@H]2C(=O)O1`, the result in the data set on Escherichia coli, with HEK293, in the data set with Bel-7402, with Staphylococcus aureus, in the data set on HCT-116 and in the data set with A549 was inactive. The outcome in the data set with Bacillus subtilis, with HeLa and with Candida albicans was inactive.

In the case of `CCC[C@@H]1C/C=C(\C)C(=O)CC(=O)N[C@H](Cc2ccccc2)C(=O)N2CCC[C@H]2C(=O)O1`, the outcome with Escherichia coli, in the data set with HEK293, in the data set with Bel-7402, in the data set with Staphylococcus aureus, in the data set on HCT-116 and in the data set with A549 was inactive. Also, the outcome in the data set on Bacillus subtilis, in the data set on HeLa and with Candida albicans was inactive. For the same molecule, the result with HepG2 [1], with HepG2 [3] and in the data set with HepG2 [4] was Active. The Activity entry in the data set with HepG2 [2] is on record as “Non-Toxic”.
